Here are results for 21 molecules from ChEMBL document CHEMBL1132155, “Endothelin antagonists: substituted mesitylcarboxamides with high potency and selectivity for ET(A) receptors” (J Med Chem, 1999).

The nature of series [1]: Compound was evaluated for the biological half-life when administered orally in Acute Pulmonary Hypertension Rat Model. The class given is ADME, organism-based. The note with it: in vivo, po. The method, boiled down:
(§1)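 Adult Harlan Sprague–Dawley rats received 50 mg/kg by gavage in 0.5% high-viscosity carboxymethyl cellulose (5 mL/kg). Serial 200 μL tail-vein blood samples were taken at selected times into heparin-coated tubes. Red cells were removed by centrifugation and plasma stored at −80 °C. Plasma proteins were precipitated with acetonitrile before HPLC analysis; serum half-life was derived from these samples.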

The target in series [2] is Endothelin receptor, ET-A/ET-B (Homo sapiens) (UniProt P24530+P25101). As to the kind of experiment: Compound was evaluated for the selectivity of ET-A receptors (ET-B IC50/ ET-A IC50). The class given is protein assay.
Chain of Endothelin receptor, ET-A/ET-B (Homo sapiens) (P24530 whole entry, looked up, one chain of several): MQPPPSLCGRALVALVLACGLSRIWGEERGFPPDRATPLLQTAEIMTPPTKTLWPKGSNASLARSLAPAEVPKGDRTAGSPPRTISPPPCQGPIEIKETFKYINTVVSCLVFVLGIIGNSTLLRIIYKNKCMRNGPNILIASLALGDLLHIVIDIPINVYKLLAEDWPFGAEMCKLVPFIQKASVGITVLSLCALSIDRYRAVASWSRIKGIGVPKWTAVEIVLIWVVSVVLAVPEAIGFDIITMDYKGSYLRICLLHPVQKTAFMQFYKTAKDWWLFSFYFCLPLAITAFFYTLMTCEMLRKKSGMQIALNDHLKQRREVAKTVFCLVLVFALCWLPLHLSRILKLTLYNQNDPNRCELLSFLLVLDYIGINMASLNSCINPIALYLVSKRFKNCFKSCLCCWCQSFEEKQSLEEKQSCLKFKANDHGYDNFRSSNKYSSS
The target in series [3] is T1, Endothelin-1 receptor (Homo sapiens) (UniProt P25101).
T1 sequence (whole entry): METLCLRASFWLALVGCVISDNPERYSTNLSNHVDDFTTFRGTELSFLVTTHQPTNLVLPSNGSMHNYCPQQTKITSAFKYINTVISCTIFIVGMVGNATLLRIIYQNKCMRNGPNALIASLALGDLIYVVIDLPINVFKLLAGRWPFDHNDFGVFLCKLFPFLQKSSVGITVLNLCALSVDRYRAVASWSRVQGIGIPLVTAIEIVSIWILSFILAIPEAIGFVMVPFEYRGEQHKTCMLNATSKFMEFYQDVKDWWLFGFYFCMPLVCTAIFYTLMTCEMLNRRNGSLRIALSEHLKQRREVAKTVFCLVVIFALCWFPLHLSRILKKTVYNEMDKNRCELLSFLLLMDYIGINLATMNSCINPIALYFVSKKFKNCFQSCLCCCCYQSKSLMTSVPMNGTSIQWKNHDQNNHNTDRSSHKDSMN
As to the kind of experiment: Competitive binding to Endothelin A receptor by displacement of [125I]ET1 (Relative IC50 was calculated as IC50 of compound/IC50 of TBC11251).

Series [4] in a line: Compound was evaluated for the aqueous solubility (AS) in mg/mL (Measured in 0.2 M phosphate buffer of pH 7.4). The class given is physicochemical. The note with it: read-out: AS. Summed up:
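Solubility measured in 0.2 M phosphate buffer, pH 7.4. Where a preformed sodium salt was used, it was measured in saline (9 mg/mL).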

The subject of series [5] is Rattus norvegicus. As to the kind of experiment: Compound was evaluated for the effective oral dose in Acute Pulmonary Hypertension Rat Model after administering 2 hours prior to experiment. The class given is functional. Summed up: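 Rat model of acute hypoxia-induced pulmonary hypertension. Compound given orally 2 h before hypoxia. Reported value is the lowest tested dose giving 90–100% inhibition of mean pulmonary arterial pressure; mean systemic arterial pressure and heart rate were also monitored. Some entries give % inhibition at 5 mg/kg.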

The test system of series [6] is Rattus norvegicus. Kind of series: Compound was evaluated for the biological half-life when administered orally in Acute Pulmonary Hypertension Rat Model; NM=Not measurable (T1/2 h). The class given is ADME, organism-based. To be noted: in vivo, po. The method, boiled down:
as §1

In brackets after ≈: the same amount, converted by molar mass.

As for `Cc1cc(C)c(S(N)(=O)=O)c(C)c1NC(=O)c1sccc1S(=O)(=O)Nc1onc(C)c1Cl`, the half-life (in general, the time needed for the level to fall by half in the phase considered) in series [1] was 1.5 h. Moreover, the Selectivity in series [2] turned out to be 27800. Moreover, the Relative ET-A IC50 in series [3] was 0.06. In addition, in series [4], the solubility came out at 30 mg/mL (≈ 57.8 mM). For the same molecule, the Effective dose in the series on Rattus norvegicus [5] was 5 mg/kg.

Regarding `Cc1cc(C)c(NC(=O)c2sccc2S(=O)(=O)Nc2onc(C)c2Cl)c(C)c1CC#N`, in series [1], the half-life was 2.3 h. This molecule also showed a Selectivity in series [2] of 32900. In addition, the Relative ET-A IC50 in series [3] was 0.08. For the same molecule, the solubility in series [4] is below 10 mg/mL. Also, the Effective dose in the series on Rattus norvegicus [5] came out at 5 mg/kg.

In turn, `Cc1cc(C)c(NC(=O)c2sccc2S(=O)(=O)Nc2onc(C)c2C)c(C)c1CC#N` gave a half-life in series [1] of 1.8 h. The same molecule displayed a Selectivity in series [2] of 14600. In addition, the Relative ET-A IC50 in series [3] is 0.1. Also, in series [4], the solubility is below 10 mg/mL.

In turn, `Cc1cc2c(cc1CC(=O)c1sccc1S(=O)(=O)Nc1onc(C)c1Cl)OCO2` [SITAXENTAN] had a half-life in series [1] of 4.1 h. Also, the Selectivity in series [2] turned out to be 3210. Besides, the Relative ET-A IC50 in series [3] was 1. The solubility in series [4] was below 10 mg/mL. In addition, in the series with Rattus norvegicus [5], the Effective dose came to 5 mg/kg.

Regarding `Cc1cc(C)c(CC(=O)c2sccc2S(=O)(=O)Nc2onc(C)c2Cl)c(C)c1O`, the half-life in series [1] is 3.9 h. Besides, the Selectivity in series [2] is 10800. In series [3], the Relative ET-A IC50 was 0.08.

In series [1], `Cc1cc(C)c(NC(=O)c2sccc2S(=O)(=O)Nc2onc(C)c2Cl)c(C)c1CO` showed a half-life of 1.4 h. In series [2], this molecule displayed a Selectivity of 111000. Besides, the Relative ET-A IC50 in series [3] was 0.04. In addition, in series [4], the solubility was found to be 65 mg/mL (≈ 138 mM). In addition, the Effective dose with Rattus norvegicus [5] was found to be 15 mg/kg.

With `COc1c(C)cc(C)c(NC(=O)c2sccc2S(=O)(=O)Nc2onc(C)c2Cl)c1C`, the half-life in series [1] was 1.8 h. In series [2], the Selectivity was 56400. Also, the Relative ET-A IC50 in series [3] was 0.06. In addition, the solubility in series [4] is below 10 mg/mL.

In series [1], `CC(=O)OCc1c(C)cc(C)c(NC(=O)c2sccc2S(=O)(=O)Nc2onc(C)c2Cl)c1C` gave a half-life of 0.5 h. For the same molecule, in series [2], the Selectivity stood at 850000. The Relative ET-A IC50 in series [3] is 0.06. For the same molecule, the Effective dose with Rattus norvegicus [5] was 5 mg/kg.

Consider `Cc1cc(C)c(NS(C)(=O)=O)c(C)c1NC(=O)c1sccc1S(=O)(=O)Nc1onc(C)c1Cl`, for which the half-life in series [1] is 2.1 h. This molecule also displayed a Selectivity in series [2] of 41700. For the same molecule, the Relative ET-A IC50 in series [3] was 0.11. In addition, the solubility in series [4] was below 10 mg/mL.

Molecule `Cc1cc(C)c(NC(=O)c2sccc2S(=O)(=O)Nc2noc(C)c2Cl)c(C)c1CC#N` gave a half-life in series [1] of 3.1 h. This molecule came in with a Selectivity in series [2] of 8550. Further, the Relative ET-A IC50 in series [3] is 0.06. Moreover, in series [4], the solubility was 70 mg/mL (≈ 146 mM).

The molecule `Cc1cc(C)c(N(C)C)c(C)c1NC(=O)c1sccc1S(=O)(=O)Nc1onc(C)c1Cl` had a half-life in series [1] of 1 h. For the same molecule, the Selectivity in series [2] worked out at 36600. Further, in series [3], the Relative ET-A IC50 was 0.07. Further, the solubility in series [4] came out at 50 mg/mL (≈ 104 mM).

As for `Cc1cc(C)c(NC(=O)c2sccc2S(=O)(=O)Nc2onc(C)c2Cl)c(C)c1C#N`, the half-life in series [1] was 1.8 h. The same molecule returned a Selectivity in series [2] of 37700. Moreover, the Relative ET-A IC50 in series [3] is 0.1. For the same molecule, in series [4], the solubility is 37 mg/mL (≈ 79.6 mM).

In series [1], `Cc1cc(C)c(NC(=O)c2sccc2S(=O)(=O)Nc2onc(C)c2Cl)c(C)c1O` showed a half-life of 7.3 h. In addition, in series [2], the Selectivity was found to be 10900. Also, the Relative ET-A IC50 in series [3] was 0.11. Besides, the solubility in series [4] was determined as 83 mg/mL (≈ 182 mM). Besides, in the series on Rattus norvegicus [5], the Effective dose is 5 mg/kg.

`COC(=O)Oc1c(C)cc(C)c(NC(=O)c2sccc2S(=O)(=O)Nc2onc(C)c2Cl)c1C` came in with a Selectivity in series [2] of 22200. Besides, in series [3], the Relative ET-A IC50 was 0.05. Also, the T1/2 entry in the series on Rattus norvegicus [6] is given as “Not Active”.

`Cc1cc(C)c(OC(N)=O)c(C)c1NC(=O)c1sccc1S(=O)(=O)Nc1onc(C)c1Cl` came in with a Selectivity in series [2] of 6700. The Relative ET-A IC50 in series [3] is 0.34. In the series with Rattus norvegicus [6], the T1/2 entry is on record as “Not Active”.

Regarding `COc1c(C)cc(C)c(CC(=O)c2sccc2S(=O)(=O)Nc2onc(C)c2Cl)c1C`, the half-life in series [1] is 3.86 h. The molecule also had a Selectivity in series [2] of 7640. The Relative ET-A IC50 in series [3] was 0.13.

For the molecule `Cc1nc(C)c(NC(=O)c2sccc2S(=O)(=O)Nc2onc(C)c2Cl)c(C)n1`, the Selectivity in series [2] was determined as 9160. For the same molecule, in series [3], the Relative ET-A IC50 is 0.25.

With `COc1cc(C#N)c(NC(=O)c2sccc2S(=O)(=O)Nc2onc(C)c2Cl)c(OC)c1OC`, in series [1], the half-life is below 1 h. Also, the Selectivity in series [2] is 29200. The Relative ET-A IC50 in series [3] was 0.01. For the same molecule, the solubility in series [4] is 43 mg/mL (≈ 83.8 mM).

Molecule `CC(=O)OCc1c(C)cc(C)c(NC(=O)c2sccc2S(=O)(=O)Nc2noc(C)c2Cl)c1C` yielded a Selectivity in series [2] of 38400. The Relative ET-A IC50 in series [3] is 0.03.

`Cc1cc(C)c(NC(=O)c2sccc2S(=O)(=O)Nc2onc(C)c2Cl)c(C)c1` had a half-life in series [1] of 2.5 h. The molecule further returned a Selectivity in series [2] of 7050. Moreover, the Relative ET-A IC50 in series [3] is 0.1. In addition, the solubility in series [4] turned out to be 23 mg/mL (≈ 52.3 mM).

Molecule `COC(=O)c1cc(C)cc(C)c1NC(=O)c1sccc1S(=O)(=O)Nc1onc(C)c1Cl` returned a Selectivity in series [2] of 36200. In addition, the Relative ET-A IC50 in series [3] is 0.16.
